From paper PMC7702297 (Journal of the American Chemical Society, 2020)
Like-named read-outs stand apart in the source and are kept apart here.

What was measured:
[1] = test system: RAW 264.7 macrophage cells; experiment: Protection from PMA-induced cytotoxicity; format: cell-based
RAW 264.7 cells = experiment: Cytotoxicity
[2] = test system: RAW 264.7 macrophage cells; experiment: Intracellular ROS by DHE fluorescence in PMA-treated macrophages; format: cell-based; details: PMA 1 μg/mL 3 h; DHE 10 μM 30 min
[3] = Conventional and cryogenic TEM of self-assembled nanostructures; format: physicochemical
[4] = H2S release measured with H2S-sensitive electrochemical probe; format: physicochemical
[5] = Nile Red assay, critical aggregation concentration; format: physicochemical; details: Nile Red fluorescence; 10 mM phosphate buffer pH 7.4, room temperature
How it was run: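 Test compound dissolved in 10 mM phosphate buffer pH 7.4 at room temperature, where it self-assembles. Nile Red fluorescence intensity was recorded across a series of test compound concentrations. CAC was calculated from the rise in intensity with concentration, taken as Nile Red solubilisation in the hydrophobic domain.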

Static light scattering = format: physicochemical; details: average
[6] = PMA 2 μg/mL 3 h, Cys 800 μM, AdKOKOEE and AdKSKSE 200 μM (+ Cys), GYY4137 and Na2S 400 μM, Figure 4B
[7] = conventional and cryo-TEM, PB 10 mM pH 7.4, 1 mM

N[C@@H](CS)C(=O)O [Cys, cysteine, reference compound]
protective effect on viability of PMA-treated cells [1, 6]: Neither treatment with Cys alone nor treatment with a combination of the non-H2S-releasing control peptide (AdKOKOEE) and Cys showed any protective effect

C1COCCN1.COc1ccc(P(=S)(S)N2CCOCC2)cc1 (stereo not drawn) [GYY4137, reference compound]
protective effect on viability of PMA-treated cells [1]: Neither affected cell viability

[Na+].[Na+].[S-2] [Na2S, sodium sulfide, reference compound]
protective effect on viability of PMA-treated cells [1]: Neither affected cell viability

CCCCCCCCCCCCCC(=O)O[C@@H]1[C@@H](C)[C@@]2(O)[C@@H](C=C(CO)C[C@]3(O)C(=O)C(C)=C[C@@H]23)[C@@H]2C(C)(C)[C@]12OC(C)=O [PMA, phorbol 12-myristate 13-acetate]
concentration inducing significant cytotoxicity (RAW 264.7 cells; Figure 4A): ≥ 1000 ng/mL
cell viability after PMA alone (RAW 264.7 cells; PMA 2 μg/mL): 67%
ROS level (DHE red fluorescent signal) after PMA alone, versus untreated cells [2]: much brighter

AdKOKOEE
protective effect on viability of PMA-treated cells [1, 6]: Neither treatment with Cys alone nor treatment with a combination of the non-H2S-releasing control peptide (AdKOKOEE) and Cys showed any protective effect

AdKSKSE
average length of short nanoworms ([3]; conventional TEM, UA stained, PB 10 mM pH 7.4, 100 μM): 33±2 nm
H2S release rate relative to AdKsKsEE ([4]; Figure S13, both contain two SATO units and release similar amounts): somewhat faster
protective effect on viability of PMA-treated cells [1, 6]: some cell protective ability, but it was not as good as AdKSKSEE

AdKSKSEE
average external diameter of crescent nanostructures [3, 7]: 28±3 nm
average width of crescent nanostructures [3, 7]: 5±1 nm
aggregation number, estimate from nanocrescent volume ([3]; nanocrescent volume from TEM dimensions divided by estimated molecular volume): 560
critical aggregation concentration (CAC) [5]: 27 µM
H2S release peaking time ([4]; PHDC 1 mM + Cys 4 mM in PB at rt, electrochemical probe, average of three runs): 125 ± 15 min
H2S release without Cys ([4]; PHDC 1 mM in PB at rt, no Cys, electrochemical probe): minimal H2S was detected
aggregation number (molecules per crescent nanostructure) (Static light scattering): 600
cell viability on co-treatment with PMA ([1]; PMA 2 μg/mL, AdKSKSEE 200 μM + Cys 800 μM, 3 h, three experiments with five replicates): 95%
